Experimental data gathered from unrelated publications.
Lines come from different studies, so protocols differ.
MC1R: Melanocyte-stimulating hormone receptor (MC1R, Homo sapiens, UniProt Q01726)
Liver carboxylesterase: Liver carboxylesterase (Sus scrofa, UniProt Q29550)
DRD2: D(2) dopamine receptor (DRD2, Homo sapiens, UniProt P14416)
ADORA3: Adenosine receptor A3 (ADORA3, Homo sapiens, UniProt P0DMS8)

| SMILES | target | effect on | action | technique | pH | setting | Ki [µM] |
| --- | --- | --- | --- | --- | --- | --- | --- |
| CC[C@H](C)[C@H](NC(=O)CN)C(=O)N[C@H](C(=O)N[C@@H](CC(N)=O)C(=O)N[C@H](C(=O)N[C@@H](CC(C)C)C(=O)N[C@@H](CCC(N)=O)C(=O)N[C@@H](CCCCN)C(=O)N[C@@H](Cc1ccc(O)cc1)C(=O)N[C@@H](Cc1ccc(O)cc1)C(=O)N[C@@H](CO)C(=O)N[C@@H](CCCNC(=N)N)C(=O)N[C@H](C(=O)N[C@@H](CCCNC(=N)N)C(=O)NCC(=O)NCC(=O)N[C@@H](CCCNC(=N)N)C(=O)N[C@@H](CO)C(=O)N[C@@H](C)C(=O)N[C@H](C(=O)N[C@@H](CC(C)C)C(=O)N[C@@H](CO)C(=O)N[C@H]1CSSC[C@@H](C(=O)N[C@@H](CCCNC(=N)N)C(=O)N[C@@H](CCCNC(=N)N)C(=O)N[C@@H](CCCCN)C(=O)N[C@@H](CCCCN)C(N)=O)NC(=O)[C@H](CO)NC(=O)[C@H](CCCCN)NC(=O)[C@H](CCCNC(=N)N)NC(=O)CNC(=O)[C@H](CCCNC(=N)N)NC(=O)[C@H]([C@@H](C)O)NC(=O)[C@H](CO)NC(=O)[C@H](CO)NC(=O)[C@H](CCCCN)NC(=O)CNC(=O)[C@H]([C@@H](C)CC)NC(=O)[C@H](CCC(N)=O)NC(=O)[C@H](CCC(=O)O)NC(=O)[C@H](CCC(=O)O)NC(=O)[C@H](CCCCN)NC(=O)[C@@H]2CCCN2C(=O)[C@H](CC(C)C)NC1=O)C(C)C)C(C)C)[C@@H](C)O)[C@@H](C)CC | MC1R | ligand displacement in cells |  |  |  |  | 0.198 |
| CCCC[C@H](NC(=O)[C@H](CO)NC(=O)[C@H](Cc1ccc(O)cc1)NC(=O)[C@H](CO)NC(C)=O)C(=O)N[C@@H](CCC(=O)O)C(=O)N[C@@H](Cc1c[nH]cn1)C(=O)N[C@@H](C)C(=O)N[C@@H](CCCNC(=N)N)C(=O)N[C@@H](Cc1c[nH]c2ccccc12)C(=O)NCC(=O)N[C@@H](CCCCN)C(=O)N1CCC[C@H]1C(=O)N[C@H](C(=O)NCC(=O)N[C@@H](CCCCN)C(=O)N[C@@H](CCCCN)C(=O)N[C@@H](CCCNC(=N)N)C(N)=O)C(C)C | MC1R | ligand displacement in cells |  | radioligand |  |  | 0.0378 |
| CCCCC[C@H](O)/C=C/[C@H]1[C@H](O)CC(=O)[C@@H]1CCCCCCC(=O)O | Liver carboxylesterase | enzyme activity | inhibitor | HPLC |  |  | > 28 |
| c1ccc(CCC2=NCCN2CCc2ccccc2)cc1 | DRD2 | ligand displacement |  | radioligand |  |  | > 10 |
| C=CN1CCCn2c1nc1c2c(=O)n(C)c(=O)n1C | ADORA3 | ligand displacement |  | radioligand |  | cell membranes | > 10 |
| COc1ccc2c(c1)C(=O)N(CCN1CCN(c3ccccc3OC)CC1)C2 | DRD2 | ligand displacement |  | radioligand |  |  | 1.65 |
| CCCCCC(C)N1CCCn2c1nc1c2c(=O)n(C)c(=O)n1C (stereo not shown) | ADORA3 | ligand displacement |  | radioligand |  | cell membranes | > 10 |
| CC/C=C\C/C=C\C/C=C\C/C=C\C/C=C\CCCC(=O)O | Liver carboxylesterase | enzyme activity | inhibitor | HPLC | pH 7.4 |  | 0.34 |
| CCn1c(-c2nc3cc(C(=O)N4CCC[C@@H](N)C4)cc(OC)c3n2C)cc2cccnc21 | Protein-arginine deiminase type-2 (PADI2, Homo sapiens, UniProt Q9Y2J8) | enzyme activity | inhibitor |  |  |  | 1580 |
| CC(C)CCCC(C)N1CCCn2c1nc1c2c(=O)n(C)c(=O)n1C (stereo not shown) | ADORA3 | ligand displacement |  | radioligand |  | cell membranes | 2.57 |
| CC/C=C\C/C=C\C/C=C\C/C=C\C/C=C\C/C=C\CCC(=O)O | Liver carboxylesterase | enzyme activity | inhibitor | HPLC | pH 7.4 |  | 3.7 |
| CC(C)CC(C)N1CCCn2c1nc1c2c(=O)n(C)c(=O)n1C (stereo not shown) | ADORA3 | ligand displacement |  | radioligand |  | cell membranes | > 10 |
| O=C1c2ccccc2CCN1CCCCN1CCN(c2cccc(Cl)c2Cl)CC1 | 5-hydroxytryptamine receptor 1E (HTR1E, Homo sapiens, UniProt P28566) | ligand displacement |  | radioligand |  |  | 3.45 |
| CCN1CCCn2c1nc1c2c(=O)n(C)c(=O)n1C | ADORA3 | ligand displacement |  | radioligand |  | cell membranes | > 10 |
| NCCCC[C@H](NC(=O)[C@@H]1CCCN1C(=O)[C@@H]1CSSC[C@H](NC(=O)CNC(=O)CNC(=O)CN)C(=O)N[C@@H](Cc2ccc(O)cc2)C(=O)N[C@@H](Cc2ccccc2)C(=O)N[C@@H](CCC(N)=O)C(=O)N[C@@H](CC(N)=O)C(=O)N1)C(=O)NCC(N)=O | Vasopressin V2 receptor (AVPR2, Homo sapiens, UniProt P30518) | ligand displacement |  | radioligand |  | cell membranes | 6.9 |
| CCNC(=O)[C@H]1O[C@@H](n2cnc3c(N)nc(NN=C[C@H]4CCC=CO4)nc32)[C@H](O)[C@@H]1O | ADORA3 | ligand displacement |  | radioligand |  |  | 0.00451 |
| CNC(=O)[C@@]12C[C@@H]1[C@@H](n1cnc3c(NCc4cccc(C#CCCCCc5cn(C67CC8CC(CC(C8)C6)C7)nn5)c4)nc(Cl)nc31)[C@H](O)[C@@H]2O | ADORA3 | ligand displacement |  | radioligand |  | cell membranes | 0.0218 |
| C=CCN1CCCn2c1nc1c2c(=O)n(C)c(=O)n1C | ADORA3 | ligand displacement |  | radioligand |  | cell membranes | > 10 |
| Oc1ccc(CCC2=NCCN2CCc2ccccc2)cc1 | DRD2 | ligand displacement |  | radioligand |  |  | 0.794 |
